For experiment [1], the system named is GC signaling. The experiment is described as follows: Pilot chemical screen of FDA approved drug library, AB.9 GRE:Luc cells. As to conditions: 48 h; for primary screen hit (activation of GC signaling): 4 μg/mL in 0.3% DMSO, robust z-score cutoff 12.3; for retest for activation of GC signaling: at least 2 concentrations. The experiment is classed as cell-based, zebrafish. The essentials:
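GRE:Luc AB.9 cells in luciferin-L-15 received library compounds prediluted to 40 μg/mL in 3% DMSO, giving a final 4 μg/mL in 0.3% DMSO. There were 3 replica plates, each with 8 DEX (10 μM) and 8 DMSO controls, read for 48 h. Log-transformed trapezoidal AUCs were robust z-scored, with a cutoff of 12.3 set by ROC/Youden index. Retests used a second supplier, the same setup and ≥2 concentrations.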

Experiment [2] relates to GC signaling. The experiment is described as follows: Pilot chemical screen of FDA approved drug library, GRE:Luc larvae. The experiment is classed as in vivo, zebrafish. The conditions noted are these: 48 h; for primary screen hit (activation of GC signaling): larvae, 4 μg/mL in 0.3% DMSO, robust z-score cutoff 1.49; for retest for activation of GC signaling: GRE:Luc larvae, at least 2 concentrations. The essentials: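 Single 5 dpf GRE:Luc larvae in luciferin-E3 were exposed to library compounds at a final 4 μg/mL in 0.3% DMSO (prediluted to 40 μg/mL in 3% DMSO), with 5–11 replicates per compound. Each plate held 8 DEX (10 μM) and 8 DMSO controls; reading lasted 48 h. Hits were called from log-transformed AUCs, robust z-scored, above a cutoff of 1.49 chosen by ROC/Youden index. Retests used a second supplier and ≥2 concentrations.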

In experiment [3] the test system is GC signaling. Nature of the experiment: GRIZLY assay: bioluminescence of single GRE:Luc transgenic zebrafish larvae. The experiment is classed as in vivo. As to conditions: for relative reporter (luciferase) activity in response to treatment: 5 dpf, compound added to the water; for inhibition of dexamethasone-induced relative reporter activity: in presence of 5 μM dexamethasone. The essentials:
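Single 4 dpf transgenic larvae were placed one per well in E3 medium with 0.5 mM luciferin and dosed via the water at 5 dpf. The antagonist was given with 5 μM DEX; organotins with 5 μM DEX for 24 h; salt stress was 250 mM NaCl. Plates were sealed and read at 28 °C. Larval n was 48 for dose–response and 22 for salt. Tests were non-parametric, with EC50/IC50 from non-linear regression.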

Experiment [4] relates to endogenous cortisol levels. The experiment is described as follows: Cortisol-ELISA of larval extracts. As to conditions: after 20 min. The format is in vivo, zebrafish. The essentials: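 Osmotic stress was induced in 5 dpf larvae with 250 mM NaCl, and endogenous cortisol was followed over time after exposure (n = 5).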
For another experiment, the system named is Luciferase expression. The experiment is described as follows: Whole mount immunohistochemistry with anti-luciferase antibody in GRE:Luc larvae. The experiment is classed as in vivo, zebrafish. As to conditions: 5 dpf larvae, 40 μM, 8 h.
For experiment [5], the system named is GC signaling. Nature of the experiment: AB.9 GRE:Luc cell reporter bioluminescence assay. The experiment is classed as cell-based, zebrafish. As to conditions: AB.9 GRE:Luc cells; for inhibition of dexamethasone-induced relative reporter activity: co-treated with 10 nM DEX (Figure 2 legend: 5 nM). Put shortly:
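AB.9 GRE:Luc cells were seeded at 35,000 cells/well one day ahead and held at 28 °C. Medium was then swapped for phenol-red-free L-15 with 0.5 mM luciferin before compound addition. Organotin runs used DEX in 17% (v/v) charcoal-treated FCS with TBT or DBT at 30–500 nM. Plates were sealed and read for 24 h at 28 °C. Analysis used one-way ANOVA with Dunnett's posttest; IC50 came from non-linear regression.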

We go through 14 compounds from publication PMC3401037 (ACS Chemical Biology, 2012).

“Also recorded” adds a separate entry of the source.

With `NCCC(O)(P(=O)(O)O)P(=O)(O)O` [pamidronic acid], in the experiment with GC signaling [1], the “primary screen hit (activation of GC signaling)” value (“primary screen hit” below) is reported as “false positive hits” and the “retest for activation of GC signaling” value was “could not be confirmed during the rescreen”.
Consider `CC(=O)S[C@@H]1CC2=CC(=O)CC[C@]2(C)[C@H]2CC[C@@]3(C)[C@@H](CC[C@@]34CCC(=O)O4)[C@H]12` [spironolactone], for which the “primary screen hit” value with GC signaling [2] is on record as “scored as primary screen hits”.
Take `C[C@]12C=CC(=O)C=C1CC[C@@H]1[C@@H]2C(=O)C[C@@]2(C)[C@H]1CC[C@]2(O)C(=O)CO` [prednisone]: the entries for the “retest for activation of GC signaling” value in the experiment with GC signaling [2] and with GC signaling [1] were “unable to do so at all concentrations tested” and “weak activation of GC signaling only at the highest concentration tested”, respectively. For the same compound, the figures for the “primary screen hit” value in the experiment with GC signaling [2] and with GC signaling [1] were “not retained in the primary screen” and “being the exception”, respectively.
For `C=C1C[C@H]2[C@@H]3C=C(C)C4=CC(=O)CC[C@]4(C)[C@H]3CC[C@]2(C)[C@@]1(OC(C)=O)C(C)=O` [melengestrol acetate], in the experiment with GC signaling [2], the “retest for activation of GC signaling” value was “dose-dependently activate GC signaling” and the “primary screen hit” value is recorded as “missed”.
In the case of `C[C@]12CCC(=O)C=C1CC[C@@H]1[C@@H]2[C@@H](O)C[C@@]2(C)[C@H]1CC[C@]2(O)C(=O)CO` [cortisol, hydrocortisone], the “relative reporter (luciferase) activity in response to treatment” value (“relative reporter (luciferase) activity” below) in the experiment on GC signaling [3] (GRE:Luc larvae) was “responded in a dose-dependent manner”.
For the compound `CC(=O)[C@H]1CC[C@H]2[C@@H]3CC=C4C[C@@H](O)CC[C@]4(C)[C@H]3CC[C@]12C` [pregnenolone], the “retest for activation of GC signaling” value in the experiment on GC signaling [2] is given as “confirmed to activate the GC signaling pathway in vivo”; in the experiment with GC signaling [1] it was “did not activate the GC pathway”. Also, in the experiment on GC signaling [2], the “primary screen hit” value is given as “scored as primary screen hits”. The “cortisol levels in the larvae after treatment” value in experiment [4] is given as “significantly increased cortisol levels”; in experiment [4] (listed as Pregnenolone), “increase in cortisol (hydrocortisone) levels”.
On to `C[C@H]1C[C@H]2[C@@H]3CCC4=CC(=O)C=C[C@]4(C)[C@@]3(F)[C@@H](O)C[C@]2(C)[C@@]1(O)C(=O)CO` [betamethasone], for which the “fluorescence intensity of luciferase immunohistochemistry” value in the experiment with Luciferase expression is “significant (p = 0.0115, n = 10) increase”.
Consider `C[C@]12C[C@H](O)[C@H]3[C@@H](CCC4=CC(=O)CC[C@@]43C)[C@@H]1CC[C@@H]2C(=O)CO` [corticosterone], for which, in the experiment with GC signaling [2], the “retest for activation of GC signaling” value was “unable to do so at all concentrations tested” and the “primary screen hit” value is recorded as “not retained in the primary screen”. The “retest for activation of GC signaling” value with GC signaling [1] is on record as “able to activate the GC signaling pathway”.
For the compound `C[C@@H]1C[C@H]2[C@@H]3CCC4=CC(=O)C=C[C@]4(C)[C@@]3(F)[C@@H](O)C[C@]2(C)[C@@]1(O)C(=O)CO` [dexamethasone], the “induction of reporter activity at 1 dpf” value in the experiment with GC signaling [3] (20 μM DEX, 1 dpf, 9 h after start of treatment) is reported as “low-level yet non-significant induction”. The “relative reporter (luciferase) activity” value in the experiment on GC signaling [3] (GRE:Luc larvae) is reported as “increase in relative luciferase activity”; in the experiment with GC signaling [3] (GRE:Luc larvae, listed as DEX), “responded in a dose-dependent manner”.
On to `Nc1c2c(nc3ccccc13)CCCC2O` (stereo not drawn) [hydroxytacrine], for which, in the experiment on GC signaling [1], the “primary screen hit” value is listed as “false positive hits” and the “retest for activation of GC signaling” value is “could not be confirmed during the rescreen”.
With `CCC[CH2][Sn]([Cl])([Cl])[CH2]CCC` [DBT, dibutyltin dichloride], the “inhibition of dexamethasone-induced relative reporter activity” value was “did not show statistically significant attenuation of GC signaling” in the experiment on GC signaling [3] (GRE:Luc larvae); “significantly reduced by treatment with 250 and 500 nM DBT; also recorded: statistically significant inhibition of bioluminescence at higher concentrations” in the experiment with GC signaling [5].
With `C[C@]12CCC(=O)C=C1CC[C@@H]1[C@@H]2[C@@H](O)C[C@]2(C=O)[C@@H](C(=O)CO)CC[C@@H]12` [aldosterone], in the experiment on GC signaling [3] (GRE:Luc larvae), the “relative reporter (luciferase) activity” value is “did not respond”. The “relative reporter activity in response to treatment” value with GC signaling [5] is “did not respond”.
In the case of `CCC[CH2][Sn]([CH2]CCC)[CH2]CCC` [TBT, tributyltin], the “lowest concentration inhibiting GC signaling in GRE:Luc larvae” value in the experiment on GC signaling [3] (GRE:Luc larvae, 5 μM dexamethasone, measured for 24 h, p ≤ 0.05) was found to be 20 nM. Besides, the “inhibition of dexamethasone-induced relative reporter activity” value with GC signaling [3] (GRE:Luc larvae) was “effective in inhibiting GC signaling”; in the experiment on GC signaling [5] it was “indistinguishable from cells treated with DEX alone”.
For `CC#C[C@]1(O)CC[C@H]2[C@@H]3CCC4=CC(=O)CCC4=C3[C@@H](c3ccc(N(C)C)cc3)C[C@@]21C` [mifepristone], the “inhibition of dexamethasone-induced relative reporter activity” value in the experiment with GC signaling [3] (GRE:Luc larvae) and with GC signaling [5] was “blocked the response of the reporter to DEX treatment” in each case.
